Results reported in ChEMBL document CHEMBL4680231, “A glutathione-responsive photosensitizer with fluorescence resonance energy transfer characteristics for imaging-guided targeting photodynamic therapy” (Eur J Med Chem, 2020).
Active and inactive are the calls of the source. The calls are words filed in the database; no cut-off is given here.

Experiments:
[1] = Prodrug activation in human HeLa cells assessed as increase in fluorescence at 10 uM after 8 hrs in presence of GSH by confocal laser scanning microscopic method; assay type: cell-based
How it was run: (§1)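 Cells (10^5 per confocal dish) were seeded in DMEM overnight at 37 °C, 5% CO2. They were pretreated with 5 mM GSH in DMEM, or medium alone, for 2 h, then washed. Compound at 10 μM was added for 8 h. Intracellular fluorescence was read by confocal microscopy (excitation 633 nm) or by flow cytometry under the same conditions.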

[2] = Prodrug activation in mouse H22 cells assessed as increase in fluorescence at 10 uM after 8 hrs in presence of GSH by flow cytometric analysis; assay type: cell-based; settings: h22, 8 h; how it was run: as §1
[3] = test system: H22; test: Photodynamic antitumor activity against mouse H22 cells implanted in Kunming mouse assessed as reduction in tumour size at 2 mg/kg, iv administered at […] post-implantation followed by irradiated with 100 mW/cm2 […] and measured up to 15 days; assay type: functional, organism-based; settings: time 15.0 day
How it was run: (§2)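 Mice carried subcutaneous H22 tumours of about 50 mm³ and were randomised into 5 groups of 5. They received saline or compound at 2 mg/kg (100 μL) i.v. on days 1, 4 and 7. Light groups were irradiated at 670 nm, 100 mW/cm², 12 h after each dose. Tumour volume and body weight were recorded daily for 15 days. Tumours were then excised and weighed, fixed in 4% paraformaldehyde, paraffin-embedded and H&E stained. Apoptotic and necrotic areas were scored microscopically.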

[4] = Prodrug activation in HELF cells assessed as increase in fluorescence at 10 uM after 8 hrs by confocal laser scanning microscopic method; assay type: cell-based; settings: human, primary lung fibroblast; how it was run: as §1
[5] = test system: HeLa; test: Induction of ROS generation in human HeLa cells at 10 uM incubated for 12 hrs irradiated with 20 mW cm^-2 light in presence of vitamin C by DCFH-DA staining based confocal laser scanning microscopic method; assay type: functional, cell-based
How it was run: (§3)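 Cells were seeded in confocal dishes overnight. Pretreatment was GSH 5 mM in DMEM for 2 h, or vitamin C 100 μM for 1 h, before compound at 10 μM for 12 h. DCFH-DA was added for 1 h, then 5 PBS washes and transfer to serum-free, phenol red-free DMEM. Cells were irradiated at 670 nm, 20 mW·cm⁻², for 3 min. Confocal imaging used λex 488 nm for DCF and 633 nm for the photosensitizer.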

[6] = Prodrug activation in human HeLa cells assessed as increase in fluorescence at 10 uM after 8 hrs by confocal laser scanning microscopic method; assay type: cell-based; how it was run: as §1
[7] = test system: HeLa; test: Induction of ROS generation in human HeLa cells at 10 uM incubated for 12 hrs irradiated with 20 mW cm^-2 light in presence of GSH by DCFH-DA staining based confocal laser scanning microscopic method; assay type: functional, cell-based; how it was run: as §3
[8] = test system: HeLa; test: Cytotoxicity against human HeLa cells assessed as reduction cell viability up to 10 uM after 24 hrs in dark condition by MTT assay; assay type: cell-based
How it was run: (§4)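 MTT assay. About 6000 cells per well were seeded and left overnight at 37 °C, 5% CO2. Compound was added at a range of concentrations in DMEM (1% DMSO, 0.05% Tween 80) for 24 h in the dark, then the medium was replaced. Irradiated wells received a 670 nm LED at 20 mW·cm⁻² for 2 min (2.4 J·cm⁻²); dark wells were not irradiated. Cells were incubated overnight, then MTT for 4 h, DMSO added, OD read at 490 nm. Three independent experiments, each in sextuplicate. IC50 is the concentration killing 50% of cells.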

[9] = Prodrug activation in human A549 cells assessed as increase in fluorescence at 10 uM after 8 hrs in presence of GSH by confocal laser scanning microscopic method; assay type: cell-based; settings: a549, 8 h; how it was run: as §1
[10] = Prodrug activation in mouse H22 cells assessed as increase in fluorescence at 10 uM after 8 hrs in presence of GSH by confocal laser scanning microscopic method; assay type: cell-based; settings: h22, 8 h; how it was run: as §1
[11] = test system: HeLa; test: Cytotoxicity against human HeLa cells assessed as reduction cell viability preincubated for 24 hrs in dark condition followed by irradiated with 20 mW cm^-2 light by MTT assay; assay type: functional, cell-based; how it was run: as §4
[12] = Prodrug activation in human A549 cells assessed as increase in fluorescence at 10 uM after 8 hrs in presence of GSH by flow cytometric analysis; assay type: cell-based; settings: a549, 8 h; how it was run: as §1
[13] = test system: H22; test: Photodynamic antitumor activity against mouse H22 cells implanted in Kunming mouse assessed as reduction in tumour weight at 2 mg/kg, iv administered at […] post-implantation followed by irradiated with 100 mW/cm2 […] and measured up to 15 days; assay type: functional, organism-based; settings: time 15.0 day; how it was run: as §2
[14] = test system: H22; test: Photodynamic antitumor activity against mouse H22 cells implanted in Kunming mouse assessed as increase in necrotic cells in tumour at 2 mg/kg, iv administered at […] post-implantation followed by irradiated with 100 mW/cm2 […] and measured up to 15 days by H and E staining based microscopic method; assay type: functional, organism-based; settings: time 15.0 day; how it was run: as §2
[15] = Prodrug activation in HELF cells assessed as increase in fluorescence at 10 uM after 8 hrs in presence of GSH by flow cytometric analysis; assay type: cell-based; settings: human, primary lung fibroblast; how it was run: as §1
[16] = test system: H22; test: Induction of ROS generation in mouse H22 cells at 10 uM incubated for 12 hrs irradiated with 20 mW cm^-2 light in presence of GSH by DCFH-DA staining based confocal laser scanning microscopic method; assay type: functional, cell-based; how it was run: as §3
[17] = test system: H22; test: Cytotoxicity against mouse H22 cells assessed as reduction cell viability preincubated for 24 hrs in dark condition followed by irradiated with 20 mW cm^-2 light by MTT assay; assay type: functional, cell-based; how it was run: as §4
[18] = Cytotoxicity against human HELF cells assessed as reduction cell viability up to 10 uM after 24 hrs in dark condition by MTT assay; assay type: cell-based; settings: primary lung fibroblast; how it was run: as §4
[19] = test system: H22; test: Induction of ROS generation in mouse H22 cells at 10 uM incubated for 12 hrs irradiated with 20 mW cm^-2 light in presence of vitamin C by DCFH-DA staining based confocal laser scanning microscopic method; assay type: functional, cell-based; how it was run: as §3
[20] = Prodrug activation in mouse H22 cells assessed as increase in fluorescence at 10 uM after 8 hrs by flow cytometric analysis; assay type: cell-based; settings: h22, 8 h; how it was run: as §1
[21] = test system: Primary lung fibroblast; test: Induction of ROS generation in human HELF cells at 10 uM incubated for 12 hrs irradiated with 20 mW cm^-2 light in presence of GSH by DCFH-DA staining based confocal laser scanning microscopic method; assay type: functional, cell-based; how it was run: as §3
[22] = test system: Primary lung fibroblast; test: Induction of ROS generation in human HELF cells at 10 uM incubated for 12 hrs irradiated with 20 mW cm^-2 light in presence of vitamin C by DCFH-DA staining based confocal laser scanning microscopic method; assay type: functional, cell-based; how it was run: as §3
[23] = test system: H22; test: Photodynamic antitumor activity against mouse H22 cells implanted in Kunming mouse assessed as reduction in tumour volume at 2 mg/kg, iv administered at […] post-implantation followed by irradiated with 100 mW/cm2 […] and measured up to 15 days; assay type: functional, organism-based; settings: time 15.0 day; how it was run: as §2
[24] = test system: A549; test: Cytotoxicity against human A549 cells assessed as reduction cell viability up to 10 uM after 24 hrs in dark condition by MTT assay; assay type: cell-based; settings: a549, 24 h; how it was run: as §4
[25] = Photoactivity of compound in PBS with 0.05% Tween 80 assessed as singlet oxygen generation at 10 uM irradiated with 20 mW cm^-2 light in presence on GSH by DMA based fluorescence assay

Compound | Drug metabolism [1] | Drug metabolism [2] | Activity [3] | Drug metabolism [4] | Activity [5] | Drug metabolism [6] | Activity [7] | Activity [8] | Drug metabolism [9] | Drug metabolism [10] | Drug metabolism [12] | Activity [13] | Activity [14] | Drug metabolism [15] | Activity [16] | Activity [18] | Activity [19] | Drug metabolism [20] | Activity [21] | Activity [22] | other results
COCCOCCOCCOc1ccc(/C=C/C2=[N+]3C(=C(c4ccc(OCc5cn(CCCCCCn6cc(COc7ccc(C8=C9C(C)=CC(/C=C/c%10ccc(N(C)C)cc%10)=[N+]9[B-](F)(F)n9c(/C=C/c%10ccc(N(C)C)cc%10)cc(C)c98)cc7)nn6)nn5)cc4)c4c(C)c(I)c(/C=C/c5ccc(OCCOCCOCCOC)cc5)n4[B-]3(F)F)C(C)=C2I)cc1 | Metabolite_Notdetected | Metabolite_Notdetected | Active | Metabolite_Notdetected | inactive | Metabolite_Notdetected | inactive | Non-Toxic | Metabolite_Notdetected | Metabolite_Notdetected | Metabolite_Notdetected | Active | Active | Metabolite_Notdetected | inactive | Non-Toxic | inactive | Metabolite_Notdetected | inactive | inactive | Activity [11]: inactive; Activity [17]: inactive; Activity [23]: Active; Activity [24]: Non-Toxic; Drug metabolism [25]: Metabolite not detected
COCCOCCOCCOc1ccc(/C=C/C2=[N+]3C(=C(c4ccc(OCc5cn(CCSSCCn6cc(COc7ccc(C8=C9C(C)=CC(/C=C/c%10ccc(N(C)C)cc%10)=[N+]9[B-](F)(F)n9c(/C=C/c%10ccc(N(C)C)cc%10)cc(C)c98)cc7)nn6)nn5)cc4)c4c(C)c(I)c(/C=C/c5ccc(OCCOCCOCCOC)cc5)n4[B-]3(F)F)C(C)=C2I)cc1 | Metabolite_Detected | Metabolite_Detected | Active | Metabolite_Notdetected | inactive | Metabolite_Detected | Active | Non-Toxic | Metabolite_Detected | Metabolite_Detected | Metabolite_Detected | Active | Active | Metabolite_Detected | Active | Non-Toxic | inactive | Metabolite_Detected | Active | inactive | IC50 ([11]; light or radiation study): 670 nM; IC50 ([17]; H22, light or radiation study): 480 nM; Activity [23]: Active; Activity [24]: Non-Toxic; Drug metabolism [25]: Metabolite detected
